The values that follow come from ChEMBL document CHEMBL1806353, “Synthesis of antitrypanosomal 1,2-dioxane derivatives based on a natural product scaffold” (Bioorg Med Chem Lett, 2011).

What is called IC50 is the concentration that inhibits the measured activity by half. Low values mean greater potency in that assay, high ones weaker potency in that assay.

The experiment deals with Trypanosoma brucei brucei. Nature of the experiment: Antitrypanosomal activity against blood stream form of Trypanosoma brucei brucei BF427 after 48 hrs by Alamar Blue assay. Format: functional, organism-based. As to conditions: BF427, 48 h. The procedure, abridged:
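Bloodstream-form T. b. brucei 427, starting inoculum 2 × 10³ parasites per well, exposed to 2-fold serial drug dilutions in HMI-9 with 10% FBS for 48 h at 37 °C, 5% CO₂. Final DMSO no more than 0.08%. Alamar Blue then added for a further 4 h, fluorescence read at 544/590 nm. IC50 from three biological replicates, each averaging three technical replicates.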

In turn, `C=C[C@@H]1CC[C@@H](CC(=O)OCc2ccccc2)OO1` registered an IC50 of 3030 nM. As to `CCOC(=O)/C=C\[C@@H]1CC[C@@H](CC(=O)OCc2ccccc2)OO1`, half-maximal inhibition (IC50) was put at 1350 nM. As for `CCOC(=O)/C=C/[C@@H]1CC[C@@H](CC(=O)OCc2ccccc2)OO1`, 620 nM corresponded to half-maximal inhibition (IC50).

As for `CC(=O)/C=C\[C@@H]1CC[C@@H](CC(=O)OCc2ccccc2)OO1`, the IC50 worked out at 1880 nM. Against the preceding molecule, the IC50 is about 3-fold higher. `CC(C)(C)OC(=O)/C=C\[C@@H]1CC[C@@H](CC(=O)OCc2ccccc2)OO1` yielded an IC50 of 370 nM. `CC(C)(C)OC(=O)/C=C/[C@@H]1CC[C@@H](CC(=O)OCc2ccccc2)OO1` came in with a 50% inhibitory concentration (IC50) of 200 nM. Molecule `O=C(/C=C\[C@@H]1CC[C@@H](CC(=O)OCc2ccccc2)OO1)OCc1ccccc1` had an IC50 of 240 nM. The value for `O=C(/C=C/[C@@H]1CC[C@@H](CC(=O)OCc2ccccc2)OO1)OCc1ccccc1` was 640 nM; that for `CC(=O)/C=C/[C@@H]1CC[C@@H](CC(=O)OCc2ccccc2)OO1` was 900 nM; that for `O=C(C[C@@H]1CC[C@@H](/C=C\C(=O)c2ccccc2)OO1)OCc1ccccc1` was 580 nM.

As to `O=C(C[C@@H]1CC[C@@H](/C=C/C(=O)c2ccccc2)OO1)OCc1ccccc1`, the IC50 worked out at 510 nM. For `N=C(N)c1ccc(OCCCCCOc2ccc(C(=N)N)cc2)cc1`, the IC50 came to 860 nM.

Regarding `N#CC=C[C@@H]1CC[C@@H](CC(=O)OCc2ccccc2)OO1` (mixture of isomers), the IC50 stood at 3140 nM.
